# HCV core dimer = blocks dimerization of HCV core protein. AID 1899. TR-FRET GST/Flag-core106 dimerization, 1536-well. inhibition, % at 5 µM. 0.33% of 300,000 active;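 active = inhibition above the mean of all tested compounds plus 3 SD, set per screening campaign, cut at about 45% in these data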
#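 Material: Tagged HCV core106 pair (GST and Flag) | Amount: GST-core106 13.5 nM, Flag-core106 17 nM | Medium: KF-containing HEPES buffer, pH 7.45, DTT, CHAPS, BSA | Reagent: Eu donor and XL665 acceptor anti-tag antibodies | Schedule: 4 h at 22.5 °C | Technique: Time-resolved FRET, ex 340 nm, em 617 and 671 nm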
# GPR7 antagonist = antagonists of human GPR7 (neuropeptides B/W receptor 1); AID 1861; GPR7-expressing cells, fluorescence antagonist assay; 1.1% of 290,000 active; inhibition, % at 4.4 µM; in the data active = inhibition above about 16%, passing the limit was not always enough;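 also: cells stimulated with the agonist NPW; 0% = agonist with vehicle and 100% = vehicle without agonist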
# DNA FID counter = counter-screen for HCV NS3 helicase inhibitors: DNA intercalator displacement; 0.17% of 290,000 active; DNA fluorescent intercalator displacement, fluorescence; inhibition, % at 7.9 µM; AID 1845; in the data active = inhibition above about 37%;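 also: 0% = vehicle and 100% = reference compound; higher means more ethidium bromide displaced from hairpin DNA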
# GRK2 inh = inhibitors of human GRK2 displacing RNA aptamer | bead flow cytometry, FAM-aptamer displacement from GRK2 | inhibition of aptamer binding, % at 10 µM | 0.59% of 330,000 active | AID 488847;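 active = inhibition of aptamer binding above 40%, roughly 3 SD of noise, on plates passing a quality check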;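 also: median bead fluorescence of bound FAM aptamer so fluorescent compounds give negative values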
# DAGLB inhibitor = blocks human DAGLB lipase activity | Q8NCG7 | HEK293T DAGLB membrane lysate, EnzChek fluorogenic substrate | inhibition, % at 5.17 µM | 0.059% of 340,000 active; in the data active = inhibition above about 34%;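 also: 0% = enzyme with vehicle and 100% = wells lacking enzyme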
# Target sequence (Q8NCG7 whole entry, looked up): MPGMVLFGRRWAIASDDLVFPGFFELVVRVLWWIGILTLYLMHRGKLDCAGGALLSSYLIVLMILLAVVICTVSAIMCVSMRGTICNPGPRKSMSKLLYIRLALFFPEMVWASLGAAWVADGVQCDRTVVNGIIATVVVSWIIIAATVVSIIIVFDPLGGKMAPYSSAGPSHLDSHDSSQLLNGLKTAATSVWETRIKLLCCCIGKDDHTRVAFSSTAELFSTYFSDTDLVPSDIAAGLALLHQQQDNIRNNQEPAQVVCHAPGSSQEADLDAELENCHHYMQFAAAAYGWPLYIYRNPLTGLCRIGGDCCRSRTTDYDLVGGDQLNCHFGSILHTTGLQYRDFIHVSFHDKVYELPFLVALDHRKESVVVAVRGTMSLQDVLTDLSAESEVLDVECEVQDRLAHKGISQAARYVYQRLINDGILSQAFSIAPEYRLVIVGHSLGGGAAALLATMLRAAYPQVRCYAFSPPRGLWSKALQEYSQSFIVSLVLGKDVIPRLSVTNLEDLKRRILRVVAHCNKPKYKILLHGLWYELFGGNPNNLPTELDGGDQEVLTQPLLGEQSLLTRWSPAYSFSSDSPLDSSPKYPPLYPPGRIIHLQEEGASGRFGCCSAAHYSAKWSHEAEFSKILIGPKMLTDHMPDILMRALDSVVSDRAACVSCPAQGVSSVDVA
# HCV NS3 hel inh = inhibitors of Hepatitis C virus NS3 helicase. NS3 helicase DNA unwinding, Cy5 molecular beacon fluorescence. inhibition, % at 10.9 µM. 0.56% of 290,000 active. AID 1800;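 active = inhibition above the mean of all tested compounds plus 3 SD, set per campaign, cut at about 35% in these data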;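 also: 0% = DMSO wells and 100% = thioflavine S control wells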
#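 Assay system – hepatitis C virus NS3 helicase domain fragment enzyme · Buffer or medium – MOPS pH 6.5, MgCl2, DTT, Tween20, BSA · Reagent – Cy5/quencher beacon DNA duplex and ATP to start · Compound – single 10.9 µM dose · Timing – 1 h at 25 °C · Technique – Cy5 beacon fluorescence read at start and 1 h · Measure – % inhibition of unwinding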
# GPR7 antag conf = confirmation of human GPR7 antagonists. 52% of 2,400 active. AID 1952. inhibition, % at 4.4 µM. GPR7-expressing cells, calcium fluorescence antagonist mode. shares compounds with GPR7 antagonist; in the data active = inhibition above about 24%;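 also: stimulated with the GPR7 agonist NPW; 0% = agonist plus vehicle and 100% = vehicle alone without agonist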
# MCHR1 antagonist = counter-screen for GPR7 antagonists: antagonists of human MCHR1 | shares compounds with GPR7 antagonist | MCHR1-expressing cells, fluorescence antagonist assay | inhibition, % at 4.4 µM | 62% of 2,400 active; in the data active = inhibition above about 22%;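 also: 0% = vehicle with agonist and 100% = vehicle without agonist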
# The depositor's hits bear a star; / = not tested or not shown; ! = a repeat was not active. Only some compounds are listed: those with a hit (about 2.2% of all), similar ones and a draw of the others.
SMILES,HCV core dimer,GPR7 antagonist,DNA FID counter,GRK2 inh,DAGLB inhibitor,HCV NS3 hel inh,GPR7 antag conf,MCHR1 antagonist
CC(C)Cc1ccc(C(C)C(=O)Nc2nccs2)cc1 (centres undefined),2,63*,-13,1,-5,-1,78*,78*
COc1ccc(C2C(O)C(c3c[nH]c4ccccc34)=NN2C(=O)CCl)cc1 (centres undefined),-10,22*,-9,0,3,9,39*,47*
Cc1cc(C)cc(N(CC(=O)N2CCCCCC2)S(C)(=O)=O)c1,1,-4,-14,0,-1,8,/,/
CN1/C(=C\C(=O)COC(=O)Cn2nnc(-c3ccccc3)n2)C(C)(C)c2ccccc21,6,26*,-9,1,7,-1,18,38*
CSc1ccccc1C(=O)OCC(=O)NC1CCCCCCC1,/,/,/,/,-3,/,/,/
CCOC(=O)C1=C(c2ccccc2)NC(=O)NC1c1ccc(O)c(Cl)c1 (centres undefined),5,75*,-13,0,3,5,66*,49*
CCc1cccc(NC(=O)CCc2c(C)nn(-c3ccc(N4CCOCC4)nn3)c2C)c1,-2,3,-49,0,0,-5,/,/
CC(=O)c1ccc(N2CCN(c3ncccn3)CC2)c([N+](=O)[O-])c1,-7,35*,-13,4,2,7,13,18
C/C(CC(=O)Nc1cccc2c1CCCC2)=N\NC(=O)c1ccccc1N,2,25*,-13,4,-1,5,15,6
CC(C)(C)c1ccc(-c2nc(NCc3cccnc3)c3ccccc3n2)cc1,1,23*,4,1,-3,-26,41*,30*
CC(C)OC(=O)CSc1nnc(CNc2ccc(Cl)cc2)n1Cc1ccccc1,11,26*,-21,0,-5,6,24*,51*
Cc1cccc(N(Cc2ccccc2)C(=O)c2ccccc2S(C)(=O)=O)c1,-14,-3,-48,0,-3,-2,/,/
O=C(CCC1CCCCC1)NCCN1C2=NC[C@@H](Cc3ccccc3)N2C[C@H]1Cc1ccc(O)cc1,-13,46*,18,/,1,-61,55*,30*
COc1cccc(-c2cc3nc(-c4ccccc4)cc(=O)n3[nH]2)c1,-4,36*,-22,0,3,8,24*,37*
Cc1ccc2nc(C)c3c(c2c1)N(c1ccc(F)cc1)CC3,1,35*,4,0,/,-9,42*,31*
CC1CCCC(NC(=O)CN2CCN(S(=O)(=O)c3cccs3)CC2)C1C (centres undefined),/,/,/,0,-3,/,/,/
CCOc1ccc(CN(C)CC(O)COC(c2ccc(OC)cc2)c2ccc(OC)cc2)cc1 (centres undefined),4,31*,29,0,-3,-78,33*,45*
O=C(NN=C1CCCC1)c1ccccc1OCCOc1ccccc1,3,22*,-8,6,3,-31,15,27*
COc1ccc(S(=O)(=O)N2CN3CCN(C3)C2)cc1,-3,-1,-1,2,-1,5,/,/
Cc1cc(C)cc(NC(=O)CCc2ccc(C)o2)c1,10,29*,-6,1,-2,24,-12,7
Cc1ccccc1Oc1ccc2c(c1)[C@@H]1C[C@H](N(C)C(=O)c3cccnc3)[C@H]([C@H](C)O)C(=O)N1CC2,/,/,/,/,3,/,/,/
COc1ccc(-c2nc(SCC(=O)NC3CCCCC3)n[nH]2)cc1,/,23*,-26,0,0,15,-22,35*
Nc1nc(N)c(N=Nc2ccc(S(N)(=O)=O)cc2)c(=O)[nH]1,-18,3,4,6,-4,-7,/,/
N#Cc1c(N2C(=O)Nc3ccccc3N2O)sc2c1CCCC2,2,-6,-14,0,10,9,/,/
CC(C)N1CC(O)=C(c2nc3ccccc3[nH]2)C1=N,-10,12,4,3,1,-3,/,/
SMILES,HCV core dimer,GPR7 antagonist,DNA FID counter,GRK2 inh,DAGLB inhibitor,HCV NS3 hel inh,GPR7 antag conf,MCHR1 antagonist
CCOC(=O)C1CCN(S(=O)(=O)c2cc(C(=O)OC)n(C)c2)CC1,-3,-3,-16,4,0,2,/,/
Cc1ccc(NC(=O)CN2C(=O)N/C(=C/c3ccc(N4CCOCC4)cc3)C2=O)cc1,11,-2,-2,1,2,4,/,/
CCCCCCCCCCOC(=O)Cn1c(COc2ccc(OC)cc2)[n+](C)c2ccccc21,-4,79*,23,0,8,-59,78*,83*
Cn1c(=O)oc2cc(S(=O)(=O)N3CCN(c4ccccc4F)CC3)ccc21,-21,5,1,0,2,2,/,/
Cc1ccc(CS(=O)(=O)c2ncc(Cl)c(C(=O)Nc3ccc(OC(F)F)cc3)n2)cc1,-3,43*,-16,1,1,-6,84*,96*
CCOc1ccc(-n2c(SCc3nc(-c4ccc(C)cc4)no3)nnc2-c2ccncc2)cc1,7,37*,-35,1,-1,-8,29*,31*
CCN(C(=O)c1cc2c(s1)-c1ccccc1OC2)c1cc(OC)ccc1OC,2,31*,-34,0,-8,-6,50*,56*
Cc1cc2nn(-c3ccc(F)cc3)nc2cc1N,1,-8,-6,1,4,27,/,/
Cc1ccc(N(CC(=O)NC(C)(C)C)C(=O)CCC(=O)Nc2ccccn2)cc1,/,/,/,/,-1,/,/,/
COc1ccc([C@H]2CC(=O)C=C(c3ccc(Cl)c(Cl)c3)C2)cc1,/,/,/,3,-15,/,/,/
O=C(N/C(=C\c1cccc([N+](=O)[O-])c1)C(=O)N1CCOCC1)c1ccc([N+](=O)[O-])cc1,0,23*,2,0,3,15,1,-2
COc1ccc2c(c1OC)C(=O)N(c1ccc(C)cc1)C2,-3,23*,-14,0,0,27,9,2
O=c1nc2onnc2c(C=NO)[nH]1,/,/,/,/,2,/,/,/
Cc1ccccc1OCCNc1cc(N2CCNCC2)ccc1[N+](=O)[O-],-9,30*,26,0,/,-69,47*,66*
CCn1c(O)c(/C=C/C=C/C=Nc2ccccc2)sc1=S,28,-1,-5,0,5,14,/,/
CCn1c(C)nc2cc(N)ccc21,-4,27*,23,4,-1,4,-10,1
CCOc1ncccc1C(=O)N1CCN(c2cccc(C)c2C)CC1,/,28*,-38,/,-4,0,20,34*
